How the values were obtained:
[1] = biological target: T1, Human immunodeficiency virus type 1 integrase (Human immunodeficiency virus 1, UniProt Q7ZJM1); assay: Inhibition of HIV1 integrase by BioVeris assay
Procedure, shortened: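 Electrochemiluminescent high-throughput screen measuring HIV-1 integrase strand transfer in the presence of Mg2+, with ruthenium-labelled reagents.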

[2] = biological target: T1, Human immunodeficiency virus type 1 integrase; assay: Inhibition of HIV1 integrase 3' processing activity
Procedure, shortened: (§1)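 Hits from the electrochemiluminescent screen were confirmed in a gel-based assay with Mg2+. IC50 values were determined separately for 3'-processing and strand transfer.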

[3] = biological target: T1, Human immunodeficiency virus type 1 integrase; assay: Inhibition of HIV1 integrase strand transfer activity; procedure, shortened: as §1

T1 sequence (Q7ZJM1 whole entry): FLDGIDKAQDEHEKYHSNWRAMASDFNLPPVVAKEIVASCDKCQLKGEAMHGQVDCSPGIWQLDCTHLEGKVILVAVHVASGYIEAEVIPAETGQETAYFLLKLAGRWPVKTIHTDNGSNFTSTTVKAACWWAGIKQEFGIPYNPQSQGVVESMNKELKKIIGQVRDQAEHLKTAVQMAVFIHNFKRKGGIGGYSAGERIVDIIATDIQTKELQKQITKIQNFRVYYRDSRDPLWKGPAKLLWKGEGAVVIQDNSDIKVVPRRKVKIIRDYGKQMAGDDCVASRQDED

`Cc1[nH]nc(O)c1CC(=O)N/N=C/c1ccccc1OCC(=O)O` gave an IC50 [1] of 580 µM, an IC50 [2] of 121 µM and an IC50 [3] of 54 µM.
`Cc1n[nH]c(O)c1C(c1ccc(-c2ccc(Cl)c(C(=O)O)c2)o1)c1c(O)n[nH]c1C` showed an IC50 [1] of 121 µM, an IC50 [2] of 87 µM and an IC50 [3] of 57 µM.
Work on `O=C(O)CCC(=O)Nc1ccccc1-c1ccccc1NC(=O)CCC(=O)O` yielded an IC50 [1] of 37 µM, an IC50 [2] greater than 333 µM and an IC50 [3] greater than 333 µM.
With `C=C(NNC(=O)c1c[nH]c2ccccc12)c1cccc(NC(=O)CCCC(=O)O)c1` the IC50 [1] was 141 µM, the IC50 [2] was 120 µM and the IC50 [3] was 70 µM.
Molecule `C=C(NNC(=O)C1CC1c1ccccc1)c1cccc(NC(=O)C2CCCCC2C(=O)O)c1` (stereo unspecified) has an IC50 [1] of 113 µM, an IC50 [2] of 65 µM and an IC50 [3] of 49 µM.
`CC(C)n1nc(C(=O)NN/C(=C/CC(=O)O)c2ccc(Br)cc2)c2ccccc2c1=O` was tested, and the IC50 [1] was 670 µM and the IC50 [2] was 295 µM.
`O=C(O)COc1ccccc1/C=N/NC(=O)CSc1nc2ccccc2[nH]1` was tested, and the IC50 [1] was 780 µM, the IC50 [2] was 155 µM and the IC50 [3] was 120 µM.
`C=C(NNC(=O)Cc1ccc(O)cc1)c1ccc(NC(=O)CCC(=O)O)cc1` was tested, and the IC50 [1] was 292 µM, the IC50 [2] was 204 µM and the IC50 [3] was 114 µM.
`C=C(NNC(=O)C(C)Oc1ccccc1Cl)c1cccc(NC(=O)C2CCCCC2C(=O)O)c1` (stereo unspecified) showed an IC50 [1] of 182 µM, an IC50 [2] greater than 333 µM and an IC50 [3] greater than 333 µM.

— ChEMBL document CHEMBL1149704, “Virtual screening application of a model of full-length HIV-1 integrase complexed with viral DNA” (Bioorg Med Chem Lett, 2007)
